Consider five compounds from ChEMBL document CHEMBL3091295, “Inhibitors of tissue-nonspecific alkaline phosphatase: design, synthesis, kinetics, biomineralization and cellular tests” (Bioorg Med Chem, 2013).

In brackets after ≈: the same amount, converted by molar mass. Activity calls are given as the source filed them. The calls are words filed in the database; no cut-off is given here.

Data set [1] concerns the target T1, Alkaline phosphatase, placental type (Homo sapiens, UniProt P05187). As to the kind of experiment: Inhibition of placental alkaline phosphatase (unknown origin) assessed as para nitrophenylphosphate conversion to p-nitrophenolate at pH 7.8 incubated for 10 mins prior to substrate addition measured after 5 seconds by spectrophotometric analysis. The method in brief: (§1)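 Enzyme (TNAP, PLAP or IAP; final 6.93–11.4 µg/ml) in buffer with inhibitor at 0–400 µM, added from 10 mM DMSO stock. Preincubated 10 min at 37 °C without substrate, then mixed with an equal volume of 0.1 mM pNPP in the same buffer and stirred 5 s. p-Nitrophenolate read at 400 nm (ε 18.5 cm⁻¹ mM⁻¹ at pH 10.4), final DMSO 4% v/v. Activity relative to the no-inhibitor control. pH 7.8 runs used 0.1 M Tris–HCl with 5 mM MgCl2 and 5 mM ZnCl2 at 37 °C.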

Data set [2] has as its system SAOS-2. As to the kind of experiment: Reduction in ascorbic acid-induced mineralization in human Saos2 cells at 10 uM after 7 days by Alizarin Red S staining-based assay relative to control. The class given is functional. Also noted: scale not given: the % may be the effect or the level left. The gist of the method:
(§2)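 Confluent cells were cultured 7 days in growth medium with ascorbic acid and 7.5 mM β-glycerophosphate, with or without inhibitor (DMSO ≤0.1% v/v). Saos-2 were grown in McCoy's 5A with 15% FBS. Mineral was stained with Alizarin Red S, destained with 3.6% w/v cetylpyridinium chloride in PBS pH 7.0 for 60 min at room temperature, and read at 562 nm. Results are % of control, mean ± SD; MG63 n = 3, Saos-2 n = 9–12.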

Data set [3] is described as follows: Inhibition of porcine kidney TNAP assessed as para nitrophenylphosphate conversion to p-nitrophenolate at pH 7.8 incubated for 10 mins prior to substrate addition measured after 5 seconds by spectrophotometric analysis. Further details: species or system Sus scrofa. The method in brief:
as §1

Data set [4] is described as follows: Solubility of the compound in water by UV spectrometric analysis. The class given is physicochemical.
Data set [5] deals with T1, Alkaline phosphatase, placental type. As to the kind of experiment: Inhibition of placental alkaline phosphatase (unknown origin) assessed as para nitrophenylphosphate conversion to p-nitrophenolate at pH 10.4 incubated for 10 mins prior to substrate addition measured after 5 seconds by spectrophotometric analysis. The gist of the method:
as §1

For data set [6], the system named is SAOS-2. Kind of data set: Reduction in beta-glycerophosphate-induced mineralization in human Saos2 cells at 10 uM after 7 days by Alizarin Red S staining-based assay relative to control. The class given is functional. Also noted: scale not given: the % may be the effect or the level left. The gist of the method: as §2
A short description of data set [7]: Inhibition of porcine kidney TNAP assessed as para nitrophenylphosphate conversion to p-nitrophenolate at pH 10.4 incubated for 10 mins prior to substrate addition measured after 5 seconds by spectrophotometric analysis. Also noted: species or system Sus scrofa. The method in brief:
as §1

A short description of data set [8]: Uncompetitive inhibition of porcine kidney TNAP assessed as para nitrophenylphosphate conversion to p-nitrophenolate at pH 7.8 by Michaelis-Menten plot analysis. Further details: species or system Sus scrofa. The gist of the method:
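Porcine kidney TNAP activity measured with pNPP at pH 7.8 in 0.1 M Tris–HCl containing 5 mM MgCl2 and 5 mM ZnCl2 at 37 °C. Inhibitor was preincubated with enzyme for 10 min before substrate, and p-nitrophenolate was read at 400 nm to derive Ki.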

For data set [9], the target named is T2, Intestinal-type alkaline phosphatase (Homo sapiens, UniProt P09923). As to the kind of experiment: Inhibition of intestinal alkaline phosphatase (unknown origin) assessed as para nitrophenylphosphate conversion to p-nitrophenolate at pH 7.8 incubated for 10 mins prior to substrate addition measured after 5 seconds by spectrophotometric analysis. The method in brief: as §1

For data set [10], the target named is T2, Intestinal-type alkaline phosphatase. As to the kind of experiment: Inhibition of intestinal alkaline phosphatase (unknown origin) assessed as para nitrophenylphosphate conversion to p-nitrophenolate at pH 10.4 incubated for 10 mins prior to substrate addition measured after 5 seconds by spectrophotometric analysis. The method in brief: as §1
Data set [11] can be described thus: Cytotoxicity against human Saos2 cells assessed as cell viability up to 10 uM by MTT assay. The class given is cell-based. The following applies: saos-2. The gist of the method:
(§3)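 MTT viability: cells seeded at 3 × 10^4 cells/cm2 and treated with ascorbic acid plus 7.5 mM β-glycerophosphate, with or without inhibitor (DMSO ≤0.1% v/v final). MTT at 0.5 mg/ml final for 4 h, then solubilization solution overnight at 37 °C. Absorbance at 550 and 690 nm as % of untreated control, mean ± SD. MG63: one pool in triplicate (n = 3). Saos-2: 3–4 pools in triplicate (n = 9–12).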
For orientation: Formazan colour is commonly taken as a measure of viable cells.

The nature of data set [12]: Cytotoxicity against human MG63 cells assessed as cell viability up to 10 uM by MTT assay. The class given is cell-based. As to conditions: mg-63. The method in brief: as §3
Data set [13] deals with MG-63. Kind of data set: Reduction in beta-glycerophosphate-induced mineralization in human MG63 cells at 10 uM after 7 days by Alizarin Red S staining-based assay. The class given is functional, cell-based. The method in brief:
as §2

For data set [14], the system named is MG-63. As to the kind of experiment: Reduction in ascorbic acid-induced mineralization in human MG63 cells at 10 uM after 7 days by Alizarin Red S staining-based assay. The class given is functional, cell-based. The gist of the method: as §2
Data set [15] in a line: Solubility of the compound.

T1 sequence (P05187 whole entry): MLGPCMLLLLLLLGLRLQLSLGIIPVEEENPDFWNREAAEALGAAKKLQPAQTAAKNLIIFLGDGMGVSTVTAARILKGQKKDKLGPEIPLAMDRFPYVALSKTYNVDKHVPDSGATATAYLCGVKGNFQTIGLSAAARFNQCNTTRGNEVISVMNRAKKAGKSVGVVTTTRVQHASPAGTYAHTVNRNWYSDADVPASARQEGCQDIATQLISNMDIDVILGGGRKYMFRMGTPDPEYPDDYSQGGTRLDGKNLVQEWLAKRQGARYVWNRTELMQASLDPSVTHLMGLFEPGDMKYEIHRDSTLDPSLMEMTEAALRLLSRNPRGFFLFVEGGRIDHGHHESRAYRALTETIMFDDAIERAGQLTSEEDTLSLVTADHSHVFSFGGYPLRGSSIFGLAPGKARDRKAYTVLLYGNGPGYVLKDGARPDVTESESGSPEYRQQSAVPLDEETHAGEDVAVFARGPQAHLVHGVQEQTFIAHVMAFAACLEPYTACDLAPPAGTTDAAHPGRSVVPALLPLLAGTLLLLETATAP
T2 sequence (P09923 whole entry): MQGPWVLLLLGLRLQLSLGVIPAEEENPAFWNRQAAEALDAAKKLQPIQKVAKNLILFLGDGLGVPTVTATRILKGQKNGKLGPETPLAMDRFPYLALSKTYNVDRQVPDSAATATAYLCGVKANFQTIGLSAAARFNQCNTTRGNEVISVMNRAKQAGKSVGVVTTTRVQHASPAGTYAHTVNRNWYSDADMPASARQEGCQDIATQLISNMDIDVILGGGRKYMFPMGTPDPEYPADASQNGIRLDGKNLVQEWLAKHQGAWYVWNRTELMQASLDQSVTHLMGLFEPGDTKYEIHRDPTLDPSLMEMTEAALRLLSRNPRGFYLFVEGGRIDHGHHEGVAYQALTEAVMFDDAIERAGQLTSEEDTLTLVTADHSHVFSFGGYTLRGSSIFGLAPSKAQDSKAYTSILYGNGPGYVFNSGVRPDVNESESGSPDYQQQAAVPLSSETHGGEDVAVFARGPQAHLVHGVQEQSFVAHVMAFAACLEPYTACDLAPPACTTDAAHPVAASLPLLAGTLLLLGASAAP

For the compound `Cl.O=[N+]([O-])c1ccc2sc(C3CN4C=CSC4=N3)cc2c1` (racemic), the IC50 in [1] is more than 400 µM; in data set [3] it was 2.11 µM; in [5], more than 400 µM; in data set [7], 3.31 µM; in [9] it was more than 400 µM; in data set [10] it was more than 400 µM. For the same compound, the figures for the Activity (with SAOS-2 [2]; with SAOS-2 [6]; in data set [11]) were 25%, 25% and “Non-toxic”, respectively. For the same compound, the solubility in [4] is 6900 µM. Also, the Ki in [8] was determined as 1.3 µM.
With `Cl.Nc1ccc2sc(C3CN4C=CSC4=N3)cc2c1` (racemic), the IC50 in [1] is more than 400 µM; in data set [3] it was 18.3 µM; in data set [5] it was more than 400 µM; in [7] it was 23.2 µM; in [9] it was more than 400 µM; in [10], more than 400 µM. For the same compound, the result in the data set with SAOS-2 [2] and with SAOS-2 [6] was Active. This compound also showed a solubility in [4] of 1770 µM. In addition, the Ki in data set [8] came out at 10.3 µM. Moreover, in [11], the Activity result was “Non-toxic”.
With `C1=CN2CC(c3cc4ccccc4s3)N=C2S1.Cl` (racemic), the half-maximal inhibitory concentration (IC50) in data set [1] is more than 400 µM; in data set [3], 4.4 µM; in data set [5], more than 400 µM; in data set [7] it was 13.1 µM; in [9], more than 400 µM; in [10], more than 400 µM. The Activity entry in data set [12] and in data set [11] was “Non-toxic” throughout. Also, the outcome in the data set with SAOS-2 [2], in the data set with SAOS-2 [6], in the data set on MG-63 [13] and in the data set on MG-63 [14] was Active. Further, in data set [4], the concentration in solution (solubility) was 1300 µM. Further, the inhibition constant (Ki) in data set [8] was determined as 3.9 µM.
With `Cl.c1ccc2sc(C3CN4CCSC4=N3)cc2c1` (racemic), the IC50 in data set [1] was more than 400 µM; in data set [3], 5.5 µM; in [5], more than 400 µM; in data set [7] it was 16.4 µM; in data set [9], more than 400 µM; in data set [10] it was more than 400 µM. The Activity result in [12] and in data set [11] was “Non-toxic” in each case. The outcome in the data set on SAOS-2 [2], in the data set on SAOS-2 [6], in the data set with MG-63 [13] and with MG-63 [14] was Active. In data set [4], this compound returned a solubility of 450 µM. Besides, in [8], the inhibition constant Ki is 5 µM.
In the case of `c1ccc([C@H]2CN3CCSC3=N2)cc1` [LEVAMISOLE], the half-inhibitory concentration (IC50) is more than 400 µM in data set [1]; 23.2 µM in [3]; more than 400 µM in data set [5]; 62.9 µM in [7]; more than 400 µM in data set [9]; more than 400 µM in [10]. Moreover, the Activity result in [12] is on record as “Non-toxic”; in the data set with SAOS-2 [2], 33%; in the data set with SAOS-2 [6], 33%; in [11], “Non-toxic”. Moreover, the result with MG-63 [13] and in the data set with MG-63 [14] was Active. In addition, the concentration in solution in [15] (solubility) was 200000 µM (≈ 40.9 mg/mL). Further, the Ki in data set [8] turned out to be 30.5 µM.

Broadly, the IC50 is the concentration that inhibits the measured activity by half. For orientation: solubility means how much of the substance goes into solution per volume. Usually Ki stands for the dissociation constant of the complex between target and ligand, obtained from inhibition or displacement.
